Measured values taken from ChEMBL document CHEMBL2407062, “Synthesis and anticancer activities of 5,6,7-trimethoxy-N-phenyl(ethyl)-4-aminoquinazoline derivatives” (Eur J Med Chem, 2013).
Active and inactive are the calls of the source. No cut-off for these calls is given here.

What was measured:
PC-3 [1] = test: Induction of apoptosis in human PC3 cells assessed as apoptotic rate at 1 to 10 uM by annexin-V FITC and propidium iodide staining-based FACS flow cytometric analysis; assay type: functional, cell-based; conditions: TDE = time-dependent effect
Summary of the method: (§1)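 PC3 cells exposed to 1, 5 or 10 μM for 24, 48 or 72 h. Controls were 0.1% DMSO and HCPT 10 μM. Cells at 1 × 10⁶/mL washed twice with cold PBS, resuspended in binding buffer, stained with annexin V-FITC and PI. Apoptosis ratio is the sum of early (annexin+/PI−) and late (annexin+/PI+) fractions.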

PC-3 [2] = test: Induction of apoptosis in human PC3 cells assessed as apoptotic rate after 24 to 72 hrs by annexin-V FITC and propidium iodide staining-based FACS flow cytometric analysis; assay type: functional, cell-based; summary of the method: as §1
PC-3 [3] = test: Induction of apoptosis in human PC3 cells assessed as apoptotic rate at 10 uM after 72 hrs by annexin-V FITC and propidium iodide staining-based FACS flow cytometric analysis relative to control; assay type: functional
Summary of the method: (§2)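 PC3 cells (RPMI 1640 with 10% heat-inactivated FBS, 37 °C, 5% CO2) exposed to compound for 24, 48 or 72 h; 0.1% DMSO as negative control. Cells at 1 × 10⁶/mL washed twice in cold PBS, resuspended in binding buffer, stained with Annexin V-FITC and PI. Apoptosis ratio is early (Annexin+/PI−) plus late (Annexin+/PI+) apoptotic cells.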

PC-3 [4] = test: Induction of apoptosis in human PC3 cells assessed as apoptotic rate at 5 uM after 72 hrs by annexin-V FITC and propidium iodide staining-based FACS flow cytometric analysis relative to control; assay type: functional; summary of the method: as §1
PC-3 [5] = test: Induction of apoptosis in human PC3 cells assessed as apoptotic rate at 1 uM after 72 hrs by annexin-V FITC and propidium iodide staining-based FACS flow cytometric analysis relative to control; assay type: functional; summary of the method: as §1
PC-3 [6] = test: Induction of apoptosis in human PC3 cells assessed as apoptotic rate at 10 uM after 48 hrs by annexin-V FITC and propidium iodide staining-based FACS flow cytometric analysis relative to control; assay type: functional; summary of the method: as §2
PC-3 [7] = test: Induction of apoptosis in human PC3 cells assessed as apoptotic rate at 5 uM after 48 hrs by annexin-V FITC and propidium iodide staining-based FACS flow cytometric analysis relative to control; assay type: functional; summary of the method: as §1
PC-3 [8] = test: Induction of apoptosis in human PC3 cells assessed as apoptotic rate at 1 uM after 48 hrs by annexin-V FITC and propidium iodide staining-based FACS flow cytometric analysis relative to control; assay type: functional; summary of the method: as §1
PC-3 [9] = test: Induction of apoptosis in human PC3 cells assessed as apoptotic rate at 10 uM after 24 hrs by annexin-V FITC and propidium iodide staining-based FACS flow cytometric analysis relative to control; assay type: functional; summary of the method: as §2
PC-3 [10] = test: Induction of apoptosis in human PC3 cells assessed as apoptotic rate at 5 uM after 24 hrs by annexin-V FITC and propidium iodide staining-based FACS flow cytometric analysis relative to control; assay type: functional; summary of the method: as §1
PC-3 [11] = test: Induction of apoptosis in human PC3 cells assessed as apoptotic rate at 1 uM after 24 hrs by annexin-V FITC and propidium iodide staining-based FACS flow cytometric analysis relative to control; assay type: functional; summary of the method: as §1
PC-3 [12] = test: Induction of apoptosis in human PC3 cells assessed as DNA fragmentation at 10 uM by agarose gel electrophoretic analysis; assay type: functional, cell-based
Summary of the method: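 PC3 cells treated at 10 μM. Apoptotic DNA fragments extracted, run on agarose gel electrophoresis, stained with Gold View.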

PC-3 [13] = test: Induction of apoptosis in human PC3 cells assessed as apoptotic cells at 10 uM after 72 hrs by Hoechst 33258 staining-based fluorescence microscopic analysis; assay type: functional, cell-based
Summary of the method: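 PC3 cells treated at 1 and 10 μM for 72 h, then stained with Hoechst 33258 and viewed by fluorescence microscopy. DMSO negative control; HCPT 10 μM for 72 h positive control. Bright blue condensed nuclei were scored as apoptotic.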

PC-3 [14] = test: Induction of necrosis in human PC3 cells at 10 uM after 72 hrs by AO/EB staining-based fluorescence microscopic analysis; assay type: cell-based; conditions: pc-3, 72 h
Summary of the method: (§3)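 PC3 cells seeded at 5 × 10⁴ cells/mL on cover slips, then given fresh medium with 10% FBS plus compound, 10 μM for 24–72 h. HCPT 10 μM positive control. Stained with AO/EB (100 μg/mL) and examined by fluorescence microscopy. Green: live; green-yellow: early apoptotic; orange fragments: late apoptotic; orange without condensed chromatin: necrotic.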

PC-3 [15] = test: Induction of apoptosis in human PC3 cells assessed as late apoptotic cells at 10 uM after 72 hrs by AO/EB staining-based fluorescence microscopic analysis; assay type: functional, cell-based; summary of the method: as §3
PC-3 [16] = test: Induction of apoptosis in human PC3 cells assessed as cell budding at 10 uM after 24 to 72 hrs by AO/EB staining-based fluorescence microscopic analysis; assay type: functional; summary of the method: as §3
PC-3 [17] = test: Induction of apoptosis in human PC3 cells assessed as membrane blebbing at 10 uM after 24 to 72 hrs by AO/EB staining-based fluorescence microscopic analysis; assay type: functional, cell-based; summary of the method: as §3
PC-3 [18] = test: Induction of apoptosis in human PC3 cells assessed as pycnosis at 10 uM after 24 to 72 hrs by AO/EB staining-based fluorescence microscopic analysis; assay type: functional, cell-based; summary of the method: as §3
PC-3 [19] = test: Induction of apoptosis in human PC3 cells at 10 uM after 24 to 72 hrs by AO/EB staining-based fluorescence microscopic analysis; assay type: functional, cell-based; summary of the method: as §3
Bcap37 [20] = test: Growth inhibition of human Bcap37 cells after 72 hrs by MTT assay; assay type: functional, cell-based; conditions: Bcap37, 72 h
Summary of the method: (§4)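 Cells in RPMI 1640 with 10% heat-inactivated FBS, 37 °C, 5% CO2. Seeded at 2 × 10³ cells per well. Compounds dissolved in DMSO, diluted in medium, tested at 1–100 μM for 72 h; 0.1% DMSO control. MTT read-out, absorbance at 595 nm. Mean ± SD of triplicate experiments. IC50 taken from the dose–response curve.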

BGC-823 [21] = test: Growth inhibition of human BGC823 cells after 72 hrs by MTT assay; assay type: functional, cell-based; conditions: BGC-823, 72 h; summary of the method: as §4
PC-3 [22] = test: Growth inhibition of human PC3 cells after 72 hrs by MTT assay; assay type: functional, cell-based; conditions: PC-3, 72 h; summary of the method: as §4
Bcap37 [23] = test: Growth inhibition of human Bcap37 cells at 10 uM after 72 hrs by MTT assay relative to control; assay type: functional; conditions: Homo sapiens, Bcap37, 72 h; read-out: GI; summary of the method: as §4
Bcap37 [24] = test: Growth inhibition of human Bcap37 cells at 1 uM after 72 hrs by MTT assay relative to control; assay type: functional; conditions: Homo sapiens, Bcap37, 72 h; read-out: GI; summary of the method: as §4
BGC-823 [25] = test: Growth inhibition of human BGC823 cells at 10 uM after 72 hrs by MTT assay relative to control; assay type: functional; conditions: BGC-823, 72 h, read-out: GI; summary of the method: as §4
BGC-823 [26] = test: Growth inhibition of human BGC823 cells at 1 uM after 72 hrs by MTT assay relative to control; assay type: functional; conditions: BGC-823, 72 h, read-out: GI; summary of the method: as §4
PC-3 [27] = test: Growth inhibition of human PC3 cells at 1 uM after 72 hrs by MTT assay relative to control; assay type: functional; conditions: Homo sapiens, PC-3, 72 h; read-out: GI; summary of the method: as §4
PC-3 [28] = test: Growth inhibition of human PC3 cells at 10 uM after 72 hrs by MTT assay relative to control; assay type: functional; conditions: Homo sapiens, PC-3, 72 h; read-out: GI; summary of the method: as §4
[29] = target: T1, Mitogen-activated protein kinase; ERK1/ERK2 (Homo sapiens) (UniProt P27361+P28482); test: Inhibition of EGF-induced ERK1/2 phosphorylation in human PC3 cells at 1.28 uM incubated for 60 mins prior to EGF-treatment measured after 10 mins by Western blotting analysis; assay type: cell-based; conditions: PC-3
T1 sequence (P27361 whole entry, looked up): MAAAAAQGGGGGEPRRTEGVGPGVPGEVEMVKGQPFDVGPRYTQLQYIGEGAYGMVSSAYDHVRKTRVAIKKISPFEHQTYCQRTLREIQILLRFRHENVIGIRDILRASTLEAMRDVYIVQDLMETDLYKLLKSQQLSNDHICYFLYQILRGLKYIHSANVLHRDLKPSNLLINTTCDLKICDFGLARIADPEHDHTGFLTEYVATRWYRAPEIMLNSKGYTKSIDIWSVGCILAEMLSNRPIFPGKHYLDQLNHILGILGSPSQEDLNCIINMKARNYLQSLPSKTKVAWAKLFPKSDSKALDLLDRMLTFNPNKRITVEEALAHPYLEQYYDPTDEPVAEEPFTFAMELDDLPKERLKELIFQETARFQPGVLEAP
T1 sequence (P28482 whole entry, looked up): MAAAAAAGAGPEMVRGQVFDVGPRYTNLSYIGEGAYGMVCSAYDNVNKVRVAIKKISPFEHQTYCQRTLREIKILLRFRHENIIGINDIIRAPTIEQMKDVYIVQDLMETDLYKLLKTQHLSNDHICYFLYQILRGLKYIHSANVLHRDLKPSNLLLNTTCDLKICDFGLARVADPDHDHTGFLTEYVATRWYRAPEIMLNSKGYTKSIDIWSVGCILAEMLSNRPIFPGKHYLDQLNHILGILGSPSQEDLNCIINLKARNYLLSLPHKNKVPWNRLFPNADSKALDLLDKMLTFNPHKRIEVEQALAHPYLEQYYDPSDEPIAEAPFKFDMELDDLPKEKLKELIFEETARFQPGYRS
Summary of the method: (§5)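 PC3 cells grown 36–48 h in RPMI 1640 with 10% FBS at 37 °C, then serum-starved 24 h. Treated with compound for 60 min, then EGF 10 ng/mL for 10 min; quenched on ice. Cells washed with cold PBS and lysed in NP-40/SDS buffer with Na3VO4 and NaF. Run on 10% SDS-PAGE, PVDF blot probed for pERK1/2 with actin as loading control, ECL detection.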

[30] = target: T1, Mitogen-activated protein kinase; ERK1/ERK2 (Homo sapiens); test: Inhibition of EGF-induced ERK1/2 phosphorylation in human PC3 cells at 10 uM incubated for 60 mins prior to EGF-treatment measured after 10 mins by Western blotting analysis; assay type: cell-based; conditions: PC-3; summary of the method: as §5
PC-3 [31] = test: Induction of apoptosis in human PC3 cells assessed as apoptotic rate at 30 uM after 72 hrs by annexin-V FITC and propidium iodide staining-based FACS flow cytometric analysis relative to control; assay type: functional; summary of the method: as §2
PC-3 [32] = test: Induction of apoptosis in human PC3 cells assessed as apoptotic rate at 20 uM after 72 hrs by annexin-V FITC and propidium iodide staining-based FACS flow cytometric analysis relative to control; assay type: functional; summary of the method: as §2
PC-3 [33] = test: Induction of apoptosis in human PC3 cells assessed as apoptotic rate at 30 uM after 48 hrs by annexin-V FITC and propidium iodide staining-based FACS flow cytometric analysis relative to control; assay type: functional; summary of the method: as §2
PC-3 [34] = test: Induction of apoptosis in human PC3 cells assessed as apoptotic rate at 20 uM after 48 hrs by annexin-V FITC and propidium iodide staining-based FACS flow cytometric analysis relative to control; assay type: functional; summary of the method: as §2
PC-3 [35] = test: Induction of apoptosis in human PC3 cells assessed as apoptotic rate at 30 uM after 24 hrs by annexin-V FITC and propidium iodide staining-based FACS flow cytometric analysis relative to control; assay type: functional; summary of the method: as §2
PC-3 [36] = test: Induction of apoptosis in human PC3 cells assessed as apoptotic rate at 20 uM after 24 hrs by annexin-V FITC and propidium iodide staining-based FACS flow cytometric analysis relative to control; assay type: functional; summary of the method: as §2
PC-3 [37] = test: Induction of apoptosis in human PC3 cells assessed as compact nucleus at 10 uM after 72 hrs by Hoechst 33258 staining-based fluorescence microscopic analysis; assay type: functional, cell-based
Summary of the method: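 PC3 cells treated 72 h, then stained with Hoechst 33258 and viewed by fluorescence microscopy. DMSO served as negative control. Live nuclei scored as uniformly light blue; apoptotic nuclei bright blue with condensed chromatin and karyopyknosis.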

PC-3 [38] = test: Induction of apoptosis in human PC3 cells assessed as pycnosis at 10 uM after 48 hrs by AO/EB staining-based fluorescence microscopic analysis; assay type: functional, cell-based
Summary of the method: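 PC3 cells seeded at 5 × 10⁴ cells/mL on sterile coverslips. Medium replaced with fresh medium plus 10% FBS containing compound, treated 24–72 h. Coverslips inverted onto acridine orange/ethidium bromide stain ([…] as printed) and read by fluorescence microscopy. Live cells scored green, early apoptotic green-yellow, late apoptotic orange, necrotic orange without condensed chromatin.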

COc1cc2ncnc(NCCc3ccccc3F)c2c(OC)c1OC
Activity (PC-3 [1]): tde | Activity (PC-3 [2]): Dose-dependent effect | Activity (PC-3 [3]): 31.8% | Activity (PC-3 [4]): 19.8% | Activity (PC-3 [5]): 11.6% | Activity (PC-3 [6]): 16.4% | Activity (PC-3 [7]): 11.1% | Activity (PC-3 [8]): 9.5% | Activity (PC-3 [9]): 10.9% | Activity (PC-3 [10]): 8.2% | Activity (PC-3 [11]): 5.1% | Activity (PC-3 [12]): Active | Activity (PC-3 [13]): Active | Activity (PC-3 [14]): Non-toxic | Activity (PC-3 [15]): Active | Activity (PC-3 [16]): Active | Activity (PC-3 [17]): Active | Activity (PC-3 [18]): Active | Activity (PC-3 [19]): Active | IC50 (Bcap37 [20]): 3.1 µM | IC50 (BGC-823 [21]): 3.2 µM | IC50 (PC-3 [22]): 6.2 µM | inhibition of growth at 10 µM (Bcap37 [23]): 90.4% | inhibition of growth at 1 µM (Bcap37 [24]): 46.5% | inhibition of growth at 10 µM (BGC-823 [25]): 88.2% | inhibition of growth at 1 µM (BGC-823 [26]): 38.7% | inhibition of growth at 1 µM (PC-3 [27]): 22.6% | inhibition of growth at 10 µM (PC-3 [28]): 90.6% | inhibition [29]: Active | inhibition [30]: Active

CC[C@@]1(O)C(=O)OCc2c1cc1n(c2=O)Cc2cc3cc(O)ccc3nc2-1 [HYDROXYCAMPTOTHECIN]
Activity (PC-3 [31]): 38.2% | Activity (PC-3 [32]): 19.8% | Activity (PC-3 [33]): 12.8% | Activity (PC-3 [34]): 11.9% | Activity (PC-3 [35]): 11.9% | Activity (PC-3 [36]): 7.4% | Activity (PC-3 [3]): 17% | Activity (PC-3 [6]): 8.3% | Activity (PC-3 [9]): 5.7% | Activity (PC-3 [37]): Active | Activity (PC-3 [38]): Active
